Key:
[1] = target: Aldo-keto reductase family 1 member B1 (Rattus norvegicus, UniProt P07943); assay: Inhibition of rat aldose reductase enzyme.
Outline: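 Rat lens supernatant (homogenized in water, spun at 0–5 °C, diluted to a control rate of 0.010 ± 0.002 A/min). Assayed in 0.1 M phosphate pH 6.2, 0.104 mM NADPH, 10 mM DL-glyceraldehyde, following A340 decrease for 3.0 min. Four inhibitor concentrations, three determinations each. IC50 from least-squares fit of the log dose-response curve.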

[2] = target: Aldo-keto reductase family 1 member B1 (Rattus norvegicus) (UniProt P07943); assay: Inhibition of rat aldose reductase activity at 100 uM.
Outline: (§1)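 Crude rat lens enzyme: 50 lenses homogenized in distilled water and spun at 10000 rpm for 10 min at 0–5 °C. Supernatant diluted so the control rate was 0.010 ± 0.002 A/min. Reaction in 0.1 M phosphate pH 6.2 with 0.104 mM NADPH, started with 10 mM DL-glyceraldehyde. NADPH loss read at 340 nm for 3.0 min against a glyceraldehyde-free blank. Inhibitor tested at 100 μM; % inhibition vs substrate-only control, reported with SEM.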

[3] = target: Aldo-keto reductase family 1 member B1 (Rattus norvegicus) (UniProt P07943); assay: Compound was tested for percent inhibition of aldose reductase inhibitory activity using rat lens assay at concentration of 100 uM; outline: as §1

Structure (SMILES) | IC50 [1] [µM] | inhibition [2] [%] | inhibition [3] [%]
Nc1cccc(S(=O)(=O)NCC(=O)O)c1 | 29 | 73 | –
CC(=O)Nc1ccc(S(=O)(=O)NCC(=O)O)cc1 | 4.22 | 88 | –
Nc1ccc(S(=O)(=O)NCC(=O)O)cc1 | 16 | 76 | –
O=C(O)CNS(=O)(=O)c1ccc(NCc2ccccc2)cc1 | 7.04 | 71 | –
O=C(O)CNS(=O)(=O)c1ccc(NC(=O)Cc2ccccc2)cc1 | 2.17 | – | 100
O=C(O)CNS(=O)(=O)c1ccc(NC(=O)Nc2ccccc2)cc1 | 2.75 | 83 | –
O=C(O)CNS(=O)(=O)c1ccc(N/C(S)=N/c2ccccc2)cc1 | 8.42 | 65 | –
O=C(O)CNS(=O)(=O)c1ccc(NC(=O)c2ccccc2)cc1 | 0.41 | 81 | –
O=C(O)CNS(=O)(=O)c1ccc(NC(=O)COCc2ccccc2)cc1 | 3.5 | 79 | –
O=C(O)CNS(=O)(=O)c1ccc(NC(=O)OCc2ccccc2)cc1 | 6.03 | 82 | –
O=C(O)CNS(=O)(=O)c1ccc(NC(=O)/C=C/c2ccccc2)cc1 | 0.69 | 72 | –
O=C(O)CNS(=O)(=O)c1ccc(NC(=O)CCc2ccccc2)cc1 | 11.5 | 86 | –
O=C(O)CNS(=O)(=O)c1cccc(NC(=O)c2ccccc2)c1 | 7.12 | 79 | –
O=C(O)CNS(=O)(=O)c1ccc(NC(=O)COc2ccccc2)cc1 | 2.64 | 87 | –
Nc1ccccc1S(=O)(=O)NCC(=O)O | 38 | 74 | –
CN(C)c1ccc(S(=O)(=O)NCC(=O)O)cc1 | 10.9 | 80 | –
O=C(O)CNS(=O)(=O)c1ccccc1NC(=O)c1ccccc1 | 78 | 52 | –
